Results taken from ChEMBL document CHEMBL1137943, “Synthesis and antibacterial activity of O-substituted nocathiacin I derivatives” (Bioorg Med Chem Lett, 2004).
In brackets after ≈: the same amount, converted by molar mass.

How the values were obtained:
Streptococcus pneumoniae = test: Minimum concentration required to inhibit visible growth of penicillin-resistant Streptococcus pneumoniae A28272; format: functional
Outline: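 Serial microbroth dilution in 50% Mueller–Hinton/50% Todd–Hewitt medium; final inoculum about 5 × 10^5 CFU/well; incubated at 35 °C for 18 h in ambient air. MIC is the lowest drug concentration preventing visible growth.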

Staphylococcus aureus = test: Minimum concentration required to inhibit visible growth of methicillin-sensitive Staphylococcus aureus A15090; format: functional
Outline: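 Serial microbroth dilution in Mueller–Hinton medium; final inoculum about 5 × 10^5 CFU/well; incubated at 35 °C for 18 h in ambient air. MIC is the lowest drug concentration preventing visible bacterial growth.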

Enterococcus faecalis = test: Minimum concentration required to inhibit visible growth of Enterococcus faecalis A20688
[1] = Equilibrium water solubility was determined with amorphous powders at pH 7.1; format: ADME
[2] = Equilibrium water solubility was determined with amorphous powders at pH 8.4; format: ADME
Mus musculus [3] = test: Dose (iv) required against Staphylococcus aureus infected mice; format: functional; settings: read-out: PD50
[4] = Equilibrium water solubility was determined with amorphous powders at pH 3; format: ADME
[5] = Equilibrium water solubility was determined with amorphous powders at pH 8.2; format: ADME
[6] = Equilibrium water solubility was determined with amorphous powders at pH 8.5; format: ADME
[7] = Equilibrium water solubility was determined with amorphous powders at pH 3.5; format: ADME
Mus musculus [8] = test: Dose (sc) required against Staphylococcus aureus infected mice; format: functional; settings: read-out: PD50
Outline: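 Adult female ICR mice infected ip with 5–6 × 10^6 CFU of S. aureus A15090 in 7% hog gastric mucin. Drug in 10% DMSO/5% Tween 80/85% water given sc twice, at 1 and 4 h post-infection. Survival followed for 8 days; 10 mice per group, at least three doses. PD50 (mg/kg) by Spearman–Karber estimator.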

[9] = Equilibrium water solubility was determined with amorphous powders at pH 6.9; format: ADME
[10] = Equilibrium water solubility was determined with amorphous powders at pH 4; format: ADME

Which results are given for `C=C(NC(=O)c1csc(-c2nc3c(cc2OP(=O)(O)OCCCl)-c2nc(cs2)C(=O)NC(C(C)O)C(=O)N/C(=C(\C)OC)c2nc(cs2)C(=O)NC2c4nc(cs4)C(=O)NC(COC(=O)c4c5c6c(cccc6n4O)COC(=O)C(OC4CC(C)(O)C(N(C)C)C(C)O4)C2OC5)c2nc-3cs2)n1)C(N)=O` (stereo not drawn)?
MIC (Streptococcus pneumoniae): 0.03 µg/mL (≈ 0.019 µM); MIC (Staphylococcus aureus): 1 µg/mL (≈ 0.633 µM); MIC (Enterococcus faecalis): 1 µg/mL (≈ 0.633 µM)

For `C=C(NC(=O)c1csc(-c2nc3c(cc2O)-c2nc(cs2)C(=O)NC(C(C)O)C(=O)N/C(=C(\C)OC)c2nc(cs2)C(=O)NC2c4nc(cs4)C(=O)NC(COC(=O)c4c5c6c(cccc6n4OC(=O)NCCCC)COC(=O)C(OC4CC(C)(O)C(N(C)C)C(C)O4)C2OC5)c2nc-3cs2)n1)C(N)=O` (stereo not drawn), which MIC (Streptococcus pneumoniae) is on record?
Its MIC is 0.007 µg/mL (≈ 0.00456 µM).

And the MIC (Staphylococcus aureus)?
Its MIC is 0.001 µg/mL (≈ 0.000651 µM).

And the MIC (Enterococcus faecalis)?
Its MIC is 0.03 µg/mL (≈ 0.0195 µM).

Which MIC (Streptococcus pneumoniae) does the source give for `C=C(NC(=O)c1csc(-c2nc3c(cc2O)-c2nc(cs2)C(=O)NC(C(C)O)C(=O)N/C(=C(\C)OC)c2nc(cs2)C(=O)NC2c4nc(cs4)C(=O)NC(COC(=O)c4c5c6c(cccc6n4OC(=O)N(C)CCO)COC(=O)C(OC4CC(C)(O)C(N(C)C)C(C)O4)C2OC5)c2nc-3cs2)n1)C(N)=O` (stereo not drawn) here?
The MIC was 0.0005 µg/mL (≈ 0.000325 µM).

What about the MIC (Staphylococcus aureus) of the same molecule?
The MIC was 0.03 µg/mL (≈ 0.0195 µM).

What about the solubility thermodynamic [1] of the same molecule?
The solubility thermodynamic was 3 µg/mL (≈ 1.95 µM).

And the MIC (Enterococcus faecalis)?
Its MIC is 0.03 µg/mL (≈ 0.0195 µM).

For `C=C(NC(=O)c1csc(-c2nc3c(cc2OP(=O)(O)OCCCl)-c2nc(cs2)C(=O)NC(C(C)O)C(=O)N/C(=C(\C)OC)c2nc(cs2)C(=O)NC2c4nc(cs4)C(=O)NC(COC(=O)c4c5c6c(cccc6n4OP(=O)(O)OCCCl)COC(=O)C(OC4CC(C)(O)C(N(C)C)C(C)O4)C2OC5)c2nc-3cs2)n1)C(N)=O` (stereo not drawn), which MIC (Streptococcus pneumoniae) is on record?
Its MIC is 0.5 µg/mL (≈ 0.29 µM).

And the MIC (Staphylococcus aureus)?
Its MIC is 4 µg/mL (≈ 2.32 µM).

And the MIC (Enterococcus faecalis)?
The MIC was 4 µg/mL (≈ 2.32 µM).

For `C=C(NC(=O)c1csc(-c2nc3c(cc2OP([O-])OC)-c2nc(cs2)C(=O)NC(C(C)O)C(=O)N/C(=C(\C)OC)c2nc(cs2)C(=O)NC2c4nc(cs4)C(=O)NC(COC(=O)c4c5c6c(cccc6n4O)COC(=O)C(OC4CC(C)(O)C(N(C)C)C(C)O4)C2OC5)c2nc-3cs2)n1)C(N)=O.[Na+]` (stereo not drawn), which MIC (Streptococcus pneumoniae) is on record?
Its MIC is 0.06 µg/mL.

What about the solubility thermodynamic [2] of the same molecule?
The solubility thermodynamic was greater than 2200 µg/mL.

What about the MIC (Staphylococcus aureus) of the same molecule?
The MIC was 0.125 µg/mL.

And the ED50 (Mus musculus [3])?
The ED50 was 0.26 mg/kg.

And the MIC (Enterococcus faecalis)?
Its MIC is 0.25 µg/mL.

With `C=C(NC(=O)c1csc(-c2nc3c(cc2O)-c2nc(cs2)C(=O)NC(C(C)O)C(=O)N/C(=C(\C)OC)c2nc(cs2)C(=O)NC2c4nc(cs4)C(=O)NC(COC(=O)c4c5c6c(cccc6n4OC(=O)NC)COC(=O)C(OC4CC(C)(O)C(N(C)C)C(C)O4)C2OC5)c2nc-3cs2)n1)C(N)=O` (stereo not drawn) as the molecule, how does the MIC (Streptococcus pneumoniae) read?
Its MIC is 0.001 µg/mL (≈ 0.000669 µM).

And the MIC (Staphylococcus aureus)?
Its MIC is 0.125 µg/mL (≈ 0.0836 µM).

What about the MIC (Enterococcus faecalis) of the same molecule?
Its MIC is 0.06 µg/mL (≈ 0.0401 µM).

For `C=C(NC(=O)c1csc(-c2nc3c(cc2O)-c2nc(cs2)C(=O)NC(C(C)O)C(=O)N/C(=C(\C)OC)c2nc(cs2)C(=O)NC2c4nc(cs4)C(=O)NC(COC(=O)c4c5c6c(cccc6n4OC(=O)NCCCN4CCN(C)CC4)COC(=O)C(OC4CC(C)(O)C(N(C)C)C(C)O4)C2OC5)c2nc-3cs2)n1)C(N)=O` (stereo not drawn), which MIC (Streptococcus pneumoniae) is on record?
Its MIC is 0.0005 µg/mL (≈ 0.000308 µM).

And the MIC (Staphylococcus aureus)?
The MIC was 0.003 µg/mL (≈ 0.00185 µM).

And the solubility thermodynamic [4]?
Its solubility thermodynamic is greater than 2300 µg/mL.

What about the MIC (Enterococcus faecalis) of the same molecule?
The MIC was 0.003 µg/mL (≈ 0.00185 µM).

For `C=C(NC(=O)c1csc(-c2nc3c(cc2O)-c2nc(cs2)C(=O)NC(C(C)O)C(=O)N/C(=C(\C)OC)c2nc(cs2)C(=O)NC2c4nc(cs4)C(=O)NC(COC(=O)c4c5c6c(cccc6n4OP([O-])OC)COC(=O)C(OC4CC(C)(O)C(N(C)C)C(C)O4)C2OC5)c2nc-3cs2)n1)C(N)=O.[Na+]` (stereo not drawn), which MIC (Streptococcus pneumoniae) is on record?
Its MIC is 0.007 µg/mL.

What about the solubility thermodynamic [5] of the same molecule?
The solubility thermodynamic was 5600 µg/mL.

What about the MIC (Staphylococcus aureus) of the same molecule?
The MIC was 0.125 µg/mL.

And the ED50 (Mus musculus [3])?
Its ED50 is 1.6 mg/kg.

What about the MIC (Enterococcus faecalis) of the same molecule?
The MIC was 0.25 µg/mL.

With `C=C(NC(=O)c1csc(-c2nc3c(cc2OP([O-])OC)-c2nc(cs2)C(=O)NC(C(C)O)C(=O)N/C(=C(\C)OC)c2nc(cs2)C(=O)NC2c4nc(cs4)C(=O)NC(COC(=O)c4c5c6c(cccc6n4OP([O-])OC)COC(=O)C(OC4CC(C)(O)C(N(C)C)C(C)O4)C2OC5)c2nc-3cs2)n1)C(N)=O.[Na+].[Na+]` (stereo not drawn) as the molecule, how does the MIC (Streptococcus pneumoniae) read?
The MIC was 0.003 µg/mL.

What about the MIC (Staphylococcus aureus) of the same molecule?
Its MIC is 0.25 µg/mL.

And the ED50 (Mus musculus [3])?
The ED50 was 5.9 mg/kg.

And the solubility thermodynamic [6]?
The solubility thermodynamic was greater than 10000 µg/mL.

And the MIC (Enterococcus faecalis)?
The MIC was 0.25 µg/mL.

What does the source list for `C=C(NC(=O)c1csc(-c2nc3c(cc2O)-c2nc(cs2)C(=O)NC(C(C)O)C(=O)N/C(=C(\C)OC)c2nc(cs2)C(=O)NC2c4nc(cs4)C(=O)NC(COC(=O)c4c5c6c(cccc6n4OC(=O)NCCOCCOCCOCCOC)COC(=O)C(OC4CC(C)(O)C(N(C)C)C(C)O4)C2OC5)c2nc-3cs2)n1)C(N)=O` (stereo not drawn)?
MIC (Streptococcus pneumoniae): 0.015 µg/mL (≈ 0.00898 µM); MIC (Staphylococcus aureus): 0.125 µg/mL (≈ 0.0748 µM); MIC (Enterococcus faecalis): 0.125 µg/mL (≈ 0.0748 µM)

With `C=C(NC(=O)c1csc(-c2nc3c(cc2O)-c2nc(cs2)C(=O)NC(C(C)O)C(=O)N/C(=C(\C)OC)c2nc(cs2)C(=O)NC2c4nc(cs4)C(=O)NC(COC(=O)c4c5c6c(cccc6n4OC(=O)NCCOCCOCCOCCOCCOCCO)COC(=O)C(OC4CC(C)(O)C(N(C)C)C(C)O4)C2OC5)c2nc-3cs2)n1)C(N)=O` (stereo not drawn) as the molecule, how does the MIC (Streptococcus pneumoniae) read?
Its MIC is 0.003 µg/mL (≈ 0.00172 µM).

What about the MIC (Staphylococcus aureus) of the same molecule?
Its MIC is 0.06 µg/mL (≈ 0.0344 µM).

And the solubility thermodynamic [7]?
Its solubility thermodynamic is greater than 2100 µg/mL.

And the MIC (Enterococcus faecalis)?
Its MIC is 0.06 µg/mL (≈ 0.0344 µM).

And the ED50 (Mus musculus [8])?
Its ED50 is 0.78 mg/kg.

For `C=C(NC(=O)c1csc(-c2nc3c(cc2O)-c2nc(cs2)C(=O)NC(C(C)O)C(=O)N/C(=C(\C)OC)c2nc(cs2)C(=O)NC2c4nc(cs4)C(=O)NC(COC(=O)c4c5c6c(cccc6n4OP(=O)(O)OCCCl)COC(=O)C(OC4CC(C)(O)C(N(C)C)C(C)O4)C2OC5)c2nc-3cs2)n1)C(N)=O` (stereo not drawn), which MIC (Streptococcus pneumoniae) is on record?
The MIC was 0.03 µg/mL (≈ 0.019 µM).

What about the MIC (Staphylococcus aureus) of the same molecule?
The MIC was 0.25 µg/mL (≈ 0.158 µM).

And the MIC (Enterococcus faecalis)?
Its MIC is 0.5 µg/mL (≈ 0.316 µM).

What about the solubility thermodynamic [9] of the same molecule?
The solubility thermodynamic was 530 µg/mL (≈ 335 µM).

What about the ED50 (Mus musculus [8]) of the same molecule?
The ED50 was greater than 10 mg/kg.

With `C=C(NC(=O)c1csc(-c2nc3c(cc2O)-c2nc(cs2)C(=O)N[C@@H]([C@@H](C)O)C(=O)N/C(=C(\C)OC)c2nc(cs2)C(=O)N[C@@H]2c4nc(cs4)C(=O)N[C@@H](COC(=O)c4c5c6c(cccc6n4O)COC(=O)[C@@H](O[C@H]4C[C@](C)(O)[C@H](N(C)C)[C@H](C)O4)[C@H]2OC5)c2nc-3cs2)n1)C(N)=O` [MJ347-81F4 A] as the molecule, how does the MIC (Streptococcus pneumoniae) read?
Its MIC is 0.002 µg/mL (≈ 0.00139 µM).

What about the MIC (Staphylococcus aureus) of the same molecule?
Its MIC is 0.007 µg/mL (≈ 0.00487 µM).

And the solubility thermodynamic [10]?
The solubility thermodynamic was 340 µg/mL (≈ 237 µM).

What about the ED50 (Mus musculus [3]) of the same molecule?
Its ED50 is 0.2 mg/kg.

What about the MIC (Enterococcus faecalis) of the same molecule?
Its MIC is 0.03 µg/mL (≈ 0.0209 µM).
